The values that follow come from ChEMBL document CHEMBL1124684, “Studies on prodrugs. 10. Possible mechanism of N-dealkylation of N-masked norfloxacins having several active methylene groups” (J Med Chem, 1989).

The test system of series [1] is Mus musculus. The series can be described thus: (§1) Serum concentration of the liberated Norfloxacin after oral administration (100 mg/kg) in mice after 0.5 hr. The format is functional, organism-based. The procedure, abridged:
(§2)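 Mice dosed orally at 100 mg/kg, suspended in 0.5% sodium carboxymethylcellulose. Animals killed by bleeding at 0.5, 1.0, 2.0 and 4.0 h; blood centrifuged, serum adjusted. NFLX in serum quantified by HPLC with UV detection at 280 nm. Stability of the masked compounds at pH 7.4 and 37 °C was checked beforehand by HPLC.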

For series [2], the system named is Mus musculus. The experiment in a line: Serum concentration of the liberated Norfloxacin after oral administration 100 mg/kg in mice after the 1.0 h. Details: dose 100 mg/kg. The format is functional, organism-based. In a few lines: as §2
Series [3] has as its system Mus musculus. The series can be described thus: Serum concentration of the liberated Norfloxacin after oral administration (100 mg/kg) in mice after 4.0h. The class given is functional, organism-based. In a few lines:
as §2

The test system of series [4] is Mus musculus. The experiment in a line: Serum concentration of the liberated Norfloxacin after oral administration 100 mg/kg in mice after the 0.5 h. The class given is functional, organism-based. Also noted: dose 100 mg/kg. In a few lines:
as §2

In series [5] the test system is Mus musculus. The series can be described thus: Serum concentration of the liberated Norfloxacin after oral administration (100 mg/kg) in mice after 2.0 hr. The format is functional, organism-based. The procedure, abridged:
as §2

In series [6] the test system is Mus musculus. The series can be described thus: Serum concentration of the liberated Norfloxacin after oral administration 100 mg/kg in mice after the 4.0 h. The format is functional, organism-based. Also noted: dose 100 mg/kg. The procedure, abridged: as §2
The subject of series [7] is Mus musculus. The series can be described thus: Serum concentration of the liberated Norfloxacin after oral administration (100 mg/kg) in mice after 1.0 hr. The format is functional, organism-based. The procedure, abridged: as §2
The subject of series [8] is Mus musculus. The series can be described thus: Serum concentration of the liberated Norfloxacin after oral administration 100 mg/kg in mice after the 2.0 h. The class given is functional, organism-based. Details: dose 100 mg/kg. The procedure, abridged:
as §2

A short description of series [9]: (§3) Compound was evaluated for Area under curve in mice. The format is ADME, organism-based. Also noted: concentration or dose not given beside the values. The following applies: mouse, in vivo.
Series [10] is filed under the species Mus musculus. The description is as §3. Details: concentration or dose not given beside the values. The format is ADME, organism-based. The following applies: in vivo.
Series [11] relates to Mus musculus. The series can be described thus: Serum concentration of the liberated Norfloxacin after oral administration (100 mg/kg) in mice after 0.5 hr; ND is not detected. The class given is functional, organism-based. In a few lines: as §2
The test system of series [12] is Mus musculus. The experiment in a line: Serum concentration of the liberated Norfloxacin after oral administration (100 mg/kg) in mice after 1.0h; ND is not detected. The format is functional, organism-based. In a few lines:
as §2

For series [13], the system named is Mus musculus. The experiment in a line: Serum concentration of the liberated Norfloxacin after oral administration (100 mg/kg) in mice after 2.0h; ND is not detected. The format is functional, organism-based. The procedure, abridged: as §2
For series [14], the system named is Mus musculus. The series can be described thus: Serum concentration of the liberated Norfloxacin after oral administration (100 mg/kg) in mice after 4.0h; ND is not detected. The class given is functional, organism-based. In a few lines: as §2
The subject of series [15] is Mus musculus. The series is described as §1. The class given is functional, organism-based. The procedure, abridged:
as §2
The source holds these as a separate data set.

As usually defined, the AUC is the area under the concentration-time curve, a measure of exposure. Take `CCn1cc(C(=O)O)c(=O)c2cc(F)c(N3CCNCC3)cc21` [NORFLOXACIN]: the Serum concentration in the series on Mus musculus [1] was found to be 3.47 µg/mL; with Mus musculus [2], 2.02 µg/mL; in the series with Mus musculus [3], 0.56 µg/mL; in the series on Mus musculus [4], 3.47 µg/mL; with Mus musculus [5], 1.12 µg/mL; in the series on Mus musculus [6], 0.56 µg/mL. For the same molecule, the values for the Serum concentration in the series on Mus musculus [7] and in the series on Mus musculus [8] were 2.02 µg/mL and 1.12 µg/mL, respectively. Also, the AUC (in series [9]; in the series listed under Mus musculus [10]) was 6490 ng·h/mL throughout.

Consider `CCn1cc(C(=O)O)c(=O)c2cc(F)c(N3CCN(CC(C)O)CC3)cc21` (stereo not drawn), for which the Serum concentration entry with Mus musculus [11], in the series with Mus musculus [12], in the series on Mus musculus [13] and with Mus musculus [14] was “Not detected” each time.

Take `CCn1cc(C(=O)O)c(=O)c2cc(F)c(N3CCN(C(C)(C)C(C)=O)CC3)cc21`: the Serum concentration result in the series on Mus musculus [11], with Mus musculus [12], with Mus musculus [13] and in the series on Mus musculus [14] was “Not detected” each time.

In the case of `CCn1cc(C(=O)O)c(=O)c2cc(F)c(N3CCN(CC(C)=O)CC3)cc21`, the Serum concentration with Mus musculus [1] amounted to 6.33 µg/mL; in the series on Mus musculus [2], 5.74 µg/mL; in the series with Mus musculus [3], 2.62 µg/mL; in the series with Mus musculus [5], 3.96 µg/mL; with Mus musculus [6] it was 2.62 µg/mL; in the series on Mus musculus [7], 5.74 µg/mL. In addition, the Serum concentration turned out to be 3.96 µg/mL with Mus musculus [8] and 6.33 µg/mL in the series with Mus musculus [15]. In addition, the results for the AUC (in series [9]; in the series listed under Mus musculus [10]) were 22000 ng·h/mL and 22010 ng·h/mL, respectively.

Regarding `CCn1cc(C(=O)O)c(=O)c2cc(F)c(N3CCN(CC#N)CC3)cc21`, the Serum concentration amounted to 0.29 µg/mL in the series with Mus musculus [1]; 0.75 µg/mL in the series with Mus musculus [2]; 0.63 µg/mL in the series with Mus musculus [3]; 0.29 µg/mL in the series on Mus musculus [4]; 1.15 µg/mL in the series on Mus musculus [5]; 0.63 µg/mL with Mus musculus [6]. Besides, the values for the Serum concentration in the series with Mus musculus [7] and in the series on Mus musculus [8] were 0.75 µg/mL and 1.15 µg/mL, respectively. In addition, the AUC (in [9]; in the series filed under Mus musculus [10]) was 3060 ng·h/mL in each case.

Regarding `CCn1cc(C(=O)O)c(=O)c2cc(F)c(N3CCN(C(C)C(C)=O)CC3)cc21` (stereo not drawn), the Serum concentration with Mus musculus [1] was determined as 2.63 µg/mL; in the series on Mus musculus [2], 1.68 µg/mL; in the series on Mus musculus [3] it was 0.63 µg/mL; with Mus musculus [4] it was 2.63 µg/mL; in the series with Mus musculus [5] it was 1.67 µg/mL; in the series with Mus musculus [6], 0.63 µg/mL. For the same molecule, the Serum concentration with Mus musculus [7] was found to be 1.68 µg/mL; with Mus musculus [8], 1.67 µg/mL. The AUC (in series [9]; in the series filed under Mus musculus [10]) was 5710 ng·h/mL throughout.

As to `CCOC(=O)CN1CCN(c2cc3c(cc2F)c(=O)c(C(=O)O)cn3CC)CC1`, the Serum concentration with Mus musculus [1] stood at 3.77 µg/mL; in the series on Mus musculus [2], 1.37 µg/mL; in the series with Mus musculus [3], 0.42 µg/mL; in the series on Mus musculus [4], 3.77 µg/mL; in the series with Mus musculus [5], 0.38 µg/mL; with Mus musculus [6] it was 0.42 µg/mL. Further, the Serum concentration in the series with Mus musculus [7] amounted to 1.37 µg/mL; with Mus musculus [8], 0.38 µg/mL. Besides, the AUC (in series [9]; in the series listed under Mus musculus [10]) was 3900 ng·h/mL in each case.
